Measured values: PMC10622838 (The Journal of Biological Chemistry, 2023)

What was measured:
[1] = test system: GPR114-A230M (CTF-only, compromised TA); experiment: CRE-luciferase reporter assay, GPR114-A230M; format: cell-based, human; conditions: HEK293T, thrombin 4 h, FLuc/RLuc ratio, Fig. 4C
PAR1-GPR56 fusion / G13 = experiment: G13 GTPγS binding kinetics, PAR1-GPR56 fusion Sf9 membranes; format: biochemical, human; conditions: Fig. S1A
GPR114 = experiment: CRE-Luc assay, GPR114 overexpressed in HEK293T cells; format: cell-based, human
How it was run: (§1)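 HEK293T cells plated in DMEM + 10% FBS 24 h before polyethylenimine co-transfection with receptor in pcDNA3.1, rat insulin II promoter CRE-firefly luciferase, and phRLuc-N1 Renilla control. Cells were reseeded at 80,000/well 6 h later, serum-starved 4 h at 36 h, then given synthetic peptide in DMSO for 4 h. Firefly luminescence (Steady-Glo) was normalised to RLuc (3 μM coelenterazine h). Mean ± SD, ≥3 independent experiments.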

GPR64 = experiment: CRE-Luc assay, GPR64 overexpressed in HEK293T cells; format: cell-based, human
How it was run: as §1

EoL-1 cells = experiment: cAMP accumulation; format: cell-based, human; conditions: from combined Fig. 5F and Fig. 5H

Substance	thrombin-dependent CRE-luciferase activation [1]	thrombin-dependent activation of purified G13 (PAR1-GPR56 fusion / G13)	activation in CRE-Luc assay (GPR114; GPR114, Fig. 5H, as summarised in Discussion)	CRE-Luc activity (stimulation) (GPR114; TA-compromised (ΔTA) 7TM version of GPR114, Fig. 5H)	CRE-Luc activity (stimulation) (GPR114; full length GPR114, Fig. 5H)	activation in CRE-Luc assay (GPR64; GPR64, Fig. 5H, as summarised in Discussion)	CRE-Luc activity (stimulation) (GPR64; TA-compromised (ΔTA) 7TM version of GPR64, Fig. 5H)	CRE-Luc activity (stimulation) (GPR64; full length GPR64, Fig. 5H)	target specificity of cAMP stimulation in EoL-1 cells (conclusion) (EoL-1 cells)
Thrombin	not stimulated by thrombin	strong thrombin-dependent activation of purified G13							
TYFAVLM [P7 GPR114-AP]			did not activate GPR114 nor GPR64	did not stimulate cAMP production in any condition	did not stimulate cAMP production in any condition	did not activate GPR114 nor GPR64	did not stimulate cAMP production in any condition	did not stimulate cAMP production in any condition	promiscuously stimulates cAMP accumulation via a yet to be determined GPCR
